Compound activity: PubChem, several laboratories
RAM network inh: blocks the yeast RAM network; S. cerevisiae dse1pr::URA3 reporter, 5-FOA growth OD615, 2 d; analog-sensitive cbk1-as2 kinase mutant strain; inhibition, % at 50 µM; hit rate 1.8% among 190,000; AID 868;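 active = inhibition above a set limit, 3 SD over mean compound inhibition, cut at about 8.4% in these data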;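 note: 0% = DMSO-only wells with no growth and 100% = 10 µM 1-NA-PP1 full growth; inhibition rescues growth on 5-FOA so higher OD means more RAM inhibition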
Yeast growth inh: chemicals that inhibit yeast BB579 growth in restrictive medium (lifespan-shortening candidates). S. cerevisiae BB579 growth, OD615, 48 h. inhibition, % at 10 µM. hit rate 0.51% among 140,000. AID 804;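 active = inhibition above a set limit, 3 SD over the mean compound inhibition, cut at about 44% in these data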
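System: Saccharomyces cerevisiae DeaD strain BB579, replicative lifespan model yeast | Buffer or medium: Restrictive glucose-based CSMM-D medium | Times: 4 h preincubation and 48 h exposure at 30 °C | Detection: OD615 turbidity measurement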
Yeast lifespan up: extends the lifespan of yeast. hit rate 0.68% among 130,000. S. cerevisiae growth with nicotinamide, OD615; deaD strain in restrictive glucose medium. inhibition of the nicotinamide effect, % at 10 µM;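 active = inhibition above a set limit, placed 3 SD over the median of all compounds, cut at about 26% in these data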;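 note: 0% = nicotinamide-treated wells and 100% = cells grown without nicotinamide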
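Test system – modified budding yeast, DeaD strain · Compound – single dose 10 µM compound, 0.25% DMSO · Times – culture preincubation 4 h, compound exposure 48 h, both 30 °C · Detection – optical density (absorbance) at 615 nm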
Ins promoter up: MIN6 insulin promoter up-regulation; hit rate 0.3% among 190,000; z-score at 5 µM; MIN6 insulin promoter-GFP reporter, high-content imaging; hits give high values;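 active = z-score above 3 at 5 µM with at least 500 cells counted in the well; inconclusive = wells under 500 cells, flagged as cytotoxic or low count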
INS promoter inh: TRM-6 insulin promoter activity inhibition | hit rate 0.9% among 130,000 | AID 1273 | TRM-6 cells, insulin promoter-eGFP reporter, imaging; reporter expression induced with tamoxifen | inhibition, % at 2 µM;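 active = inhibition above the mean plus 3 SD, with well images judged a real hit on visual review, cut at about 60% in these data, passing the limit was not always enough; inconclusive = inhibition over the cutoff but images rejected on review; inactive = inhibition not above the cutoff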
An asterisk follows results filed as active; ? = inconclusive; · = no result given. Most compounds without a hit are left out; they make up all but 3% or so of the library.

SMILES | RAM network inh | Yeast growth inh | Yeast lifespan up | Ins promoter up | INS promoter inh
C/C(CC(=O)Nc1cccnc1)=N\NC(=O)C(C)Oc1ccc(Cl)cc1Cl (stereo not given) | · | · | · | 0.32 | ·
CC(C)(C)c1ccc(/C=C(\C#N)C(=O)NCCN2CCOCC2)cc1 | -0.4 | · | · | 0.16 | ·
Cc1onc(-c2ccccc2)c1C(=O)Nc1ccc(S(=O)(=O)N2CCCC2)cc1 | 0.9 | · | · | -1.38 | 77.8*
COc1cc(/C=N/N(C)c2ccccc2)cc(Cl)c1O | -1.6 | 99.7* | -13.1 | -0.31 | 29.2
CCCCNc1c2c3c(cccc3n(C)c1=O)C(=O)c1ccccc1-2 | 9.2* | -40.4 | 7.0 | · | -433.3
O=C(NCCN1CCCOC1=O)C(=O)NCCN1CCCOC1=O | · | · | · | 0.44 | ·
C/C(=N\NC(=O)c1ccc(CSc2cccc3cccnc23)cc1)C1CCCCC1 | 0.8 | 70.7* | -4.3 | 0.09 | -33.3
O=C(COC(=O)CC12CC3CC(CC(C3)C1)C2)Nc1ncc(Cl)cc1Cl | 8.1 | -30.9 | 31.4 | -0.77 | 100.0*
COc1ccc(OC)c(-c2csc(N(CC3CCCO3)C(=O)Cc3ccccc3)n2)c1 (stereo not given) | 6.2 | · | · | -0.46 | ·
O=C(O)CNC(=O)/C(=C\c1ccc2c(c1)OCO2)NC(=O)c1ccc(Br)cc1 | 1.7 | · | · | -1.34 | 0.0
O=C(COC(=O)C1Cc2ccccc2CN1C(=O)c1ccccc1)Nc1ccc(SC(F)F)cc1 (stereo not given) | 4.2 | -42.1 | 0.8 | -0.03 | ·
C=CCNC(=S)N(CC)c1cccc2ccccc12 | 0.0 | · | · | · | ·
Oc1c(CN2CCCCC2)cc(Br)c2cccnc12 | -1.0 | 98.5* | -19.7 | -1.7 | ·
Cc1ccc(S(=O)(=O)Oc2ccccc2/C=N/N=C(N)N)cc1 | 0.0 | · | · | -1.32 | ·
COc1cccc(-c2nc3n(n2)C(c2ccc4c(c2)OCO4)C(C(N)=O)=C(C)N3)c1 (stereo not given) | 10.5* | 4.5 | -11.4 | · | 21.4
CC(C)OC(=O)c1c2c(n3ccccc13)C(=O)c1ccccc1C2=O | 3.6 | -11.2 | 0.2 | 11.7* | ·
O=C(c1ccc(F)cc1)C(C(=O)N1CCCCC1)n1ccccc1=O (stereo not given) | 0.9 | · | · | 0.34 | ·
O=C(Cn1nnc(-c2cccs2)n1)N1c2ccccc2Sc2ccc(C(F)(F)F)cc21 | 2.6 | -12.7 | · | · | 80.0*
COc1cc2cc(C)c3nnc(SCC(=O)Nc4cc(C)on4)n3c2cc1OC | 2.6 | · | · | 5.98* | ·
Cc1ccc(S(=O)(=O)/C(C#N)=C/c2ccccc2OCc2ccccc2)cc1 | 8.6* | -27.5 | 19.6 | -0.15 | ·
Cn1ncc(C#N)c1/N=C/N1CCOCC1 | 0.0 | -54.3 | 40.4* | -0.18 | -287.5
CN1CCN(Cc2cc(COCc3ccccc3)c3cccnc3c2O)CC1 | -1.1 | 50.5* | -3.4 | -2.06 | 28.6
O=c1[nH]c2ccccc2c2nc3ccccn3c12 | 0.4 | 79.8* | -26.1 | 0.16 | 57.9
O=C1COc2ccc(C(=O)CSc3nnc(Cc4cccs4)n3-c3ccccc3)cc2N1 | 3.3 | -16.0 | 25.3 | -0.17 | 71.4*
COc1ccccc1Cn1c(=O)c2ccccc2n2c(Sc3ncnc4sccc34)nnc12 | 0.3 | -40.9 | -3.4 | 0.02 | 78.6*
SMILES | RAM network inh | Yeast growth inh | Yeast lifespan up | Ins promoter up | INS promoter inh
C=C(C)CC(Nc1ccc(OC)cc1)c1ccco1 (stereo not given) | 0.7 | · | · | -2.2 | ·
CCOc1ccc2nc(SCC(=O)N3CCCc4ccccc43)sc2c1 | 10.0* | -53.8 | -9.5 | -0.79 | 3.3
O=C(NCc1ccccc1Cl)c1ccccc1CCc1ccccc1 | 5.7 | -29.4 | 32.1* | 0.33 | 0.0
CC(=O)N1CCc2ccccc2C1CC(=O)O (stereo not given) | -0.2 | · | · | 0.01 | 28.6
Cc1ccc(NC(=S)NN(C)c2cc(C)nc(C)n2)cc1 | 0.8 | -13.4 | -1.1 | 0.95 | 30.0
CC(C)(C)CN1CCNC(=O)C1CC(=O)NCCN1CCCc2ccccc21 (stereo not given) | 0.4 | · | · | 0.1 | ·
COc1cc2nc(CN3CCN(S(=O)(=O)c4ccc(Cl)cc4)CC3)[nH]c(=O)c2cc1OC | 0.8 | · | · | -1.75 | 0.0
O=C(COC(=O)c1ccc(Sc2ccccc2)c([N+](=O)[O-])c1)NC1CCCc2ccccc21 (stereo not given) | 3.0 | -84.9 | -5.9 | 0.97 | 6.5
CCOC(=O)N1CCN(C(=S)NC)CC1 | 1.4 | -28.7 | -6.6 | -0.1 | 72.4*
